Reference: ChEMBL document CHEMBL1154823, “Polyacetylenes from Bupleurum longiradiatum” (J Nat Prod, 2009)
pIC50: −log10 of the molar value.

tested on: HL-60; assay: Growth inhibition of human HL60 cells after 3 days by MTT assay; assay type: functional, cell-based; conditions: HL-60, 72 h
Summary of the method: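 HL-60 human leukemia cells, […], seeded at 4000-5000 cells/well and […] before compound addition. Compounds tested at 0.01, 0.1, 1, 10 and 100 µg/mL for 3 days. MTT (5 mg/mL) added, formazan dissolved in DMSO after 4 h, OD read at 570 nm. Growth inhibition (%) = (OD_control − OD_treated)/OD_control × 100. Doxorubicin served as positive control.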

pIC50	Compound
< 5.00	CC(=O)OC/C=C/C=C/C#CC/C=C\CCCCCCCCOC(C)=O
4.96	CCCCCC/C=C/C=C/C#C/C=C/C=C/COC(C)=O
4.96	CCCCCCC/C=C\CC#C/C=C/C=C/COC(C)=O
4.96	CCCC/C=C/C=C/C#CC#C/C=C\CO
5.03	CCC[C@H](O)CC/C=C/C=C/C#CC#C/C=C\COC(C)=O

Further lines, the compound ahead of its results:

Compound	pIC50
OC/C=C\C#CC#CC/C=C\CCCCCCCCO	< 5.00
CCCCCC/C=C/C=C/C#CC#C/C=C\CO	4.96
CCCCCCC/C=C\CC#CC#C/C=C\CO	4.96
CCCCC/C=C\CC#CC#C/C=C\CO	4.96
OC/C=C/C=C/C#CC/C=C\CCCCCCCCO	< 5.00
CCC[C@H](CC/C=C/C=C/C#CC#C/C=C\CO)OC(C)=O [ACETYLBUPLEUROTOXIN]	4.96
CCCC(=O)CC/C=C/C=C/C#CC#C/C=C\CO [BUPLEURONOL]	4.96
CCC[C@H](O)CC/C=C/C=C/C#CC#C/C=C\CO [BUPLEUROTOXIN]	5.31
